In ChEMBL document CHEMBL1156601, “Aminomethylpiperazines as selective urotensin antagonists” (Bioorg Med Chem Lett, 2008):

Key:
[1] = Displacement of [125I]hU-2 from human recombinant urotensin receptor expressed in HEK293 cells; assay type: cell-based
Method in brief: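 Radioligand binding with [125I]hU-II on membranes of HEK293 cells stably expressing recombinant human UT receptor. Ki given as the mean of at least two determinations (SD <±0.3 log units).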

[2] = molecular target: Kappa-type opioid receptor (Homo sapiens, UniProt P41145); assay: Agonist activity at human kappa opioid receptor expressed in CHO-K1 cells by [35S]GTPgamma binding assay; assay type: functional, cell-based
Method in brief: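 Human κ-opioid receptor, membranes from BacMam-transduced CHO-K1 cells. Agonism read as [35S]GTPγS binding, detected by LEADseeker SPA. EC50 reported from a single run or as the mean of two runs (SD <±0.3 log units).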

[3] = Antagonist activity at rat urotensin receptor in Sprague-Dawley rat thoracic aorta assessed as inhibition of urotensin-mediated contraction; assay type: functional
Method in brief: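 Isolated rat aortic rings were contracted via UT, and the test agent's inhibition of that contraction was measured. The value is reported as a Kb, the mean of two determinations ± SEM.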

[4] = Displacement of [125I]hU-2 from rat recombinant urotensin receptor expressed in HEK293 cells; assay type: cell-based
Rattus norvegicus = organism: Rattus norvegicus; assay: Selectivity ratio of Kb for urotensin receptor in Sprague-Dawley rat thoracic aorta to Ki for rat recombinant urotensin receptor; assay type: tissue-based

Sequence of Kappa-type opioid receptor (P41145 whole entry): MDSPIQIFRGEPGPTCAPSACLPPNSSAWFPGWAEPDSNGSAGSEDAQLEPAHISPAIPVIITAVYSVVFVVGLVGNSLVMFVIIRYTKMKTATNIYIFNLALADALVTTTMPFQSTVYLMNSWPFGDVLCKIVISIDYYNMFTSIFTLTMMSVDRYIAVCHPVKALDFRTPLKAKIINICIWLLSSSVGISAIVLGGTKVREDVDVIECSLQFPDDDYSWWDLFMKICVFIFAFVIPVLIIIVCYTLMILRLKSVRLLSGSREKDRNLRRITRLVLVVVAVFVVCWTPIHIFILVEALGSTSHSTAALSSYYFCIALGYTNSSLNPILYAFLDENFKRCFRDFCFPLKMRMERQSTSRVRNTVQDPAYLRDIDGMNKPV

Row | SMILES | Ki [1] | EC50 [2] | Kb [3] | Ki [4] | Ratio (Rattus norvegicus)
1 | COc1cccc(S(=O)(=O)N2CCN(C(=O)Cn3c(=O)oc4ccc(Cl)cc43)C(CN3CCCC3)C2)c1 (configuration not stated) | 25 nM | 320 nM |  |  | 
2 | O=C(Cn1c(=O)oc2ccc(Cl)cc21)N1CCN(S(=O)(=O)c2ccccc2Br)CC1CN1CCCC1 (configuration not stated) | 8 nM | 2000 nM | 52.8 nM |  | 
3 | COc1ccc(Br)cc1S(=O)(=O)N1CCN(C(=O)Cn2c(=O)oc3ccc(Cl)cc32)C(CN2CCCC2)C1 (configuration not stated) | 130 nM | 790 nM |  |  | 
4 | COc1cccc(S(=O)(=O)N2CCN(C(=O)CN(C)c3ccc(Cl)c(Cl)c3)C(CN3CCCC3)C2)c1 (configuration not stated) | 79 nM | 79 nM |  |  | 
5 | CC(=O)Nc1ccc(S(=O)(=O)N2CCN(C(=O)Cn3c(=O)oc4ccc(Cl)cc43)C(CN3CCCC3)C2)cc1 (configuration not stated) | 2.5 nM | 1300 nM | 13.1 nM | 4 nM | 3.3
6 | CN(CC(=O)N1CCN(C(=O)Nc2ccccc2)CC1CN1CCCC1)c1ccc(Cl)c(Cl)c1 (configuration not stated) | 790 nM | 4000 nM |  |  | 
7 | O=C(Cn1c(=O)oc2ccc(Cl)cc21)N1CCN(S(=O)(=O)c2ccccc2)CC1CN1CCCC1 (configuration not stated) | 20 nM | 790 nM |  |  | 
8 | CN(CC(=O)N1CCN(C(=O)c2ccncc2)CC1CN1CCCC1)c1ccc(Cl)c(Cl)c1 (configuration not stated) | 100 nM | 630 nM |  |  | 
9 | COc1ccc(C(=O)N2CCN(C(=O)CN(C)c3ccc(Cl)c(Cl)c3)C(CN3CCCC3)C2)cc1OC (configuration not stated) | 400 nM | > 10000 nM |  |  | 
10 | CN(CC(=O)N1CCN(S(=O)(=O)c2cccc(Cl)c2)CC1CN1CCCC1)c1ccc(Cl)c(Cl)c1 (configuration not stated) | 160 nM | 200 nM |  |  | 
11 | CN(CC(=O)N1CCN(C(=O)c2cccc(Cl)c2)CC1CN1CCCC1)c1ccc(Cl)c(Cl)c1 (configuration not stated) | 130 nM | > 10000 nM |  |  | 
12 | COc1cccc(N2CCN(C(=O)CN(C)c3ccc(Cl)c(Cl)c3)C(CN3CCCC3)C2)c1 (configuration not stated) | 50 nM | 3.2 nM |  |  | 
13 | CN(CC(=O)N1CCN(S(C)(=O)=O)CC1CN1CCCC1)c1ccc(Cl)c(Cl)c1 (configuration not stated) | 100 nM | 3 nM |  |  | 
14 | O=C(Cn1c(C(F)(F)F)nc2ccccc21)N1CCN(c2ccccc2)CC1CN1CCCC1 (configuration not stated) | 79 nM |  |  |  | 
15 | CN(CC(=O)N1CCN(C(=O)c2ccccc2)CC1CN1CCCC1)c1ccc(Cl)c(Cl)c1 (configuration not stated) | 200 nM | 7900 nM |  |  | 
16 | COc1ccc(S(=O)(=O)N2CCN(C(=O)Cn3c(=O)oc4ccc(Cl)cc43)C(CN3CCCC3)C2)cc1OC (configuration not stated) | 13 nM | 320 nM |  |  | 
17 | COc1ccc(S(=O)(=O)N2CCN(C(=O)Cn3c(=O)oc4ccc(Cl)cc43)C(CN3CCCC3)C2)c(Br)c1OC (configuration not stated) | 1.6 nM | 1300 nM | 14.2 nM | 10 nM | 1.4
18 | O=C(Cn1c(=O)oc2ccc(Cl)cc21)N1CCN(S(=O)(=O)c2cccc(C(F)(F)F)c2)CC1CN1CCCC1 (configuration not stated) | 50 nM | 2000 nM |  |  | 

Row | SMILES | Ki [1] | EC50 [2] | Kb [3] | Ki [4] | Ratio (Rattus norvegicus)
19 | O=C(Cn1c(=O)oc2ccc(Cl)cc21)N1CCN(S(=O)(=O)c2cc(C(F)(F)F)ccc2Cl)CC1CN1CCCC1 (configuration not stated) | 13 nM | 1000 nM |  |  | 
20 | COc1ccc(S(=O)(=O)N2CCN(C(=O)Cn3c(=O)oc4ccc(Cl)cc43)C(CN3CCCC3)C2)cc1 (configuration not stated) | 25 nM | 2000 nM |  |  | 
21 | N#Cc1cccc(S(=O)(=O)N2CCN(C(=O)Cn3c(=O)oc4ccc(Cl)cc43)C(CN3CCCC3)C2)c1 (configuration not stated) | 10 nM | 630 nM |  |  | 
22 | CN(CC(=O)N1CCN(S(=O)(=O)c2ccccc2)CC1CN1CCCC1)c1ccc(Cl)c(Cl)c1 (configuration not stated) | 20 nM | 250 nM |  |  | 
23 | O=C(O)c1ccc(S(=O)(=O)N2CCN(C(=O)Cn3c(=O)oc4ccc(Cl)cc43)C(CN3CCCC3)C2)cc1O (configuration not stated) | 13 nM | 7900 nM | 10 nM | 8 nM | 1.3
24 | O=C(Cn1c(=O)oc2ccccc21)N1CCN(S(=O)(=O)c2ccccc2)CC1CN1CCCC1 (configuration not stated) | 500 nM | 1000 nM |  |  | 
25 | CN(CC(=O)N1CCN(c2ccc(F)c(F)c2)CC1CN1CCCC1)c1ccc(Cl)c(Cl)c1 (configuration not stated) | 100 nM | 6.3 nM |  |  | 
26 | CN(CC(=O)N1CCN(c2ccccc2)CC1CN1CCCC1)c1ccc(Cl)c(Cl)c1 (configuration not stated) | 250 nM | 1.3 nM |  |  | 
27 | O=C(Cn1c(=O)oc2ccccc21)N1CCN(c2ccccc2)CC1CN1CCCC1 (configuration not stated) | 130 nM | 400 nM |  |  | 
28 | CN(CC(=O)N1CCCCC1CN1CCCC1)c1ccc(Cl)c(Cl)c1 (configuration not stated) | 500 nM | 3 nM |  |  | 
29 | CN(CC(=O)N1CCN(C(=O)c2ccc(C#N)cc2)CC1CN1CCCC1)c1ccc(Cl)c(Cl)c1 (configuration not stated) | 1300 nM | 3200 nM |  |  | 
30 | CN(CC(=O)N1CCN(S(=O)(=O)c2ccc(F)c(F)c2)CC1CN1CCCC1)c1ccc(Cl)c(Cl)c1 (configuration not stated) | 130 nM | 400 nM |  |  | 
31 | CN(CC(=O)N1CCN(S(=O)(=O)c2ccc(Cl)cc2)CC1CN1CCCC1)c1ccc(Cl)c(Cl)c1 (configuration not stated) | 100 nM | 790 nM |  |  | 
32 | O=C(Cc1cccc2ccccc12)N1CCN(c2ccccc2)CC1CN1CCCC1 (configuration not stated) | 320 nM | 1.6 nM |  |  | 
33 | CN(CC(=O)N1CCN(c2cccc(Cl)c2)CC1CN1CCCC1)c1ccc(Cl)c(Cl)c1 (configuration not stated) | 63 nM | 4 nM |  |  | 
34 | O=C(O)c1ccc(S(=O)(=O)N2CCN(C(=O)Cn3c(=O)oc4ccc(Cl)cc43)C(CN3CCCC3)C2)cc1 (configuration not stated) | 25 nM | 2000 nM | 81.8 nM | 32 nM | 2.6
35 | O=C(Cc1csc2ccc(Cl)cc12)N1CCN(c2ccccc2)CC1CN1CCCC1 (configuration not stated) | 63 nM | 2 nM |  |  | 
